# Laboratory results taken from ChEMBL document CHEMBL1129596, “Synthesis, biological activity, and molecular modeling of selective 5-HT(2C/2B) receptor antagonists” (J Med Chem, 1996).
# How the values were obtained:
# [1] = target: 5-hydroxytryptamine receptor 2A (Rattus norvegicus, UniProt P14842); assay: Displacement of [3H]ketanserin from 5-HT2A receptor of rat frontal cortex; type: tissue-based
# Outline: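 Radioligand binding in rat frontal cortex membranes with [3H]ketanserin as the labelled ligand. Values are the mean of at least two determinations, each within 0.2 log unit of the mean.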
# [2] = target: T1, 5-hydroxytryptamine receptor 2C (Rattus norvegicus, UniProt P08909); assay: Displacement of [3H]mesulergine from rat 5-HT2C receptor expressed in HEK293
# T1 sequence (P08909 whole entry): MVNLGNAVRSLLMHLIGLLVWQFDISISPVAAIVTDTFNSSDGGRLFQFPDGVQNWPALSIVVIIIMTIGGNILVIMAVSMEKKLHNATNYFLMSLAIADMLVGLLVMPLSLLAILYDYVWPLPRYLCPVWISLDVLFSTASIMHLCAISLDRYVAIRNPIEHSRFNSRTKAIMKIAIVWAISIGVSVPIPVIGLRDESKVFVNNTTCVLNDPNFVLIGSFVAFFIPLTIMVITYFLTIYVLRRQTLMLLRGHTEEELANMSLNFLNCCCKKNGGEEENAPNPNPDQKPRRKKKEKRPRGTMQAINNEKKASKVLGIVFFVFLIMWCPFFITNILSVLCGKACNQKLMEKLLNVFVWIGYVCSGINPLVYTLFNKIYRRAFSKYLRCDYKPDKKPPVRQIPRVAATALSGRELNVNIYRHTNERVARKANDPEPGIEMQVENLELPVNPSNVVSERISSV
# Outline: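 Binding to cloned rat 5-HT2C receptors expressed in HEK 293 cells, with [3H]mesulergine as radioligand. Each value is the mean of at least two determinations, each lying within 0.2 log unit of the mean.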
# [3] = target: 5-hydroxytryptamine receptor 2B (Rattus norvegicus, UniProt P30994); assay: Inhibition of 5-HT binding to 5-HT2B receptor of Rat stomach fundus; type: tissue-based; conditions: read-out: pA2 (converted)
# Chain of 5-hydroxytryptamine receptor 2B (P30994 whole entry): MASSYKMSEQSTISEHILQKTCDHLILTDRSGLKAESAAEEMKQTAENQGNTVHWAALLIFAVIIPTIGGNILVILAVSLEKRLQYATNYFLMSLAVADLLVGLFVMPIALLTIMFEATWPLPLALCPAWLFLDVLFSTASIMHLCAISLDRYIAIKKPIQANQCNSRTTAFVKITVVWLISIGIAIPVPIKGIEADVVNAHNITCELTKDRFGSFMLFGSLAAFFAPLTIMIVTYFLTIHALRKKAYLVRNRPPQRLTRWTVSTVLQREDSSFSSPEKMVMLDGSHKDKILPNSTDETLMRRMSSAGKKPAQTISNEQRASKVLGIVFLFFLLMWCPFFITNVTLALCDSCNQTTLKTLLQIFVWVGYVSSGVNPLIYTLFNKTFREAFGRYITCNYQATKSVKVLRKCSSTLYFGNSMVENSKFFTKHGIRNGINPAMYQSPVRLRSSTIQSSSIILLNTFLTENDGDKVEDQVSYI
# Outline: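 Functional rather than binding assay: inhibition of 5-HT-induced contractions of isolated rat stomach fundus. Values are the mean of at least two determinations, each within 0.2 log unit of the mean.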
# [4] = target: Serotonin receptor 2a and 2c (5HT2A and 5HT2C) (Rattus norvegicus) (UniProt P08909+P14842); assay: Relative affinity for 5-hydroxytryptamine 2C over 5-hydroxytryptamine 2A receptors; type: protein assay
# Chain of Serotonin receptor 2a and 2c (5HT2A and 5HT2C) (Rattus norvegicus) (P14842 whole entry, looked up, one chain of several): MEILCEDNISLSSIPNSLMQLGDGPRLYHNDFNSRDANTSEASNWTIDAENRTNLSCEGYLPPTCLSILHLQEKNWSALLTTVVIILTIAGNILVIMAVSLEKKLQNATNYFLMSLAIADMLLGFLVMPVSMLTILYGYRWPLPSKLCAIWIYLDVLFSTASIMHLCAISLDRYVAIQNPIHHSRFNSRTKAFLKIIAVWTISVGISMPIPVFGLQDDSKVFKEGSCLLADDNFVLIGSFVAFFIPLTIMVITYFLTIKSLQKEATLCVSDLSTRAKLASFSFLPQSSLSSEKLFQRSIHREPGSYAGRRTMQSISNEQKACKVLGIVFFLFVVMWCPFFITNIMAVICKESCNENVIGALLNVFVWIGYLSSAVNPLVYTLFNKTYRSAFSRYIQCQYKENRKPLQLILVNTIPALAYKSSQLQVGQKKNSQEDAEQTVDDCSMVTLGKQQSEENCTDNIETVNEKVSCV
# Chain of 5-hydroxytryptamine receptor 2A (P14842 whole entry): as the sequence (P14842 whole entry, looked up, one chain of several) above
Compound,Ki [1],Ki [2],Kb [3],Selectivity ratio [4]
Cc1cc2cc3c(cc2n1C)CCN3C(=O)Nc1cccnc1,3160 nM,39.8 nM,20 nM,80
Cn1ccc2c3c(ccc21)CCN3C(=O)Nc1cccnc1,–,200 nM,–,–
CN1CCc2cc3c(cc21)CCN3C(=O)Nc1cccnc1,5010 nM,63.1 nM,12.6 nM,80
O=C(Nc1cccnc1)N1CCc2cc3c(ccn3Cc3ccccc3)cc21,> 6310 nM,50.1 nM,200 nM,> 130
Cn1ccc2ccc3c(c21)CCN3C(=O)Nc1cccnc1,3160 nM,63.1 nM,–,50
O=C(Nc1cccnc1)N1CCc2cc3[nH]ccc3cc21,1580 nM,126 nM,31.6 nM,13
Cn1ccc2cc3c(cc21)N(C(=O)Nc1cccnc1)CC3,–,1260 nM,–,–
Cn1ccc2c3c(ccc21)N(C(=O)Nc1cccnc1)CC3,2000 nM,25.1 nM,15.8 nM,–

# These reach a lower Ki [2]. Values come first.
Ki [1],Ki [2],Kb [3],Selectivity ratio [4],Compound
3160 nM,12.6 nM,7.94 nM,250,CCCn1ccc2cc3c(cc21)CCN3C(=O)Nc1cccnc1
251 nM,7.94 nM,10 nM,30,O=C(Nc1cccnc1)N1CCc2cc3sccc3cc21
3980 nM,10 nM,6.31 nM,400,CC(C)n1ccc2cc3c(cc21)CCN3C(=O)Nc1cccnc1
501 nM,5.01 nM,3.16 nM,100,Cn1ccc2cc3c(cc21)CCN3C(=O)Nc1cccnc1
398 nM,2.51 nM,1.26 nM,160,Cc1coc2cc3c(cc12)CCN3C(=O)Nc1cccnc1
1260 nM,7.94 nM,10 nM,160,CCn1ccc2cc3c(cc21)CCN3C(=O)Nc1cccnc1
